ChEMBL document CHEMBL1144182, “Antimicrobial and cytotoxic arylazoenamines. Part III: antiviral activity of selected classes of arylazoenamines” (Bioorg Med Chem, 2008)
Calls of active or inactive are those of the source. How the calls were made is not given here.

What was measured:
[1] = Cytotoxicity against mock-infected human MT4 cells assessed as reduction in cell viability after 96 hrs by MTT assay; assay type: cell-based
Method in brief: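 Exponentially growing MT-4 cells seeded at 1 × 10^5 cells/mL in RPMI-1640 with 10% FCS, penicillin and streptomycin, with or without serial compound dilutions. Incubated at 37 °C, 5% CO2; viability read by MTT after 96 h. CC50 is the concentration reducing mock-infected cell viability by 50%.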

[2] = Cytotoxicity against mock-infected MDBK cells assessed as reduction in cell viability after 96 hrs by MTT assay; assay type: cell-based, Bos taurus; details: cattle
Method in brief: (§1)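 Cytotoxicity run in parallel with the antiviral assays. MDBK seeded at 6 × 10^5 and BHK at 1 × 10^6 cells/mL in maintenance medium with or without serial compound dilutions. Incubated 48–96 h at 37 °C, 5% CO2, then viability read by MTT. CC50 is the concentration reducing mock-infected cell viability by 50%.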

[3] = test system: Bovine viral diarrhea virus 1; experiment: Antiviral activity against BVDV infected in MDBK cells assessed as protection against virus-induced cytopathogenicity after 4 days by MTT assay; assay type: functional, organism-based; details: Bovine viral diarrhea virus isolates and strains, 96 h
Method in brief: (§2)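 MDBK (BVDV) or BHK-21 (YFV) cells were seeded at 3 × 10^4 or 5 × 10^4 cells/well respectively and grown overnight to confluent monolayers at 37 °C in 5% CO2. Monolayers were infected at m.o.i. 0.01 in serum-free medium. After 1 h, MEM Earle's with 1% FCS was added, with or without serial compound dilutions. After 3–4 days at 37 °C, viability was read by MTT. EC50 was taken as 50% protection from virus-induced cytopathogenicity.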

[4] = Cytotoxicity against mock-infected BHK cells assessed as reduction in cell viability after 96 hrs by MTT assay; assay type: cell-based, Mesocricetus auratus; details: hamster; method in brief: as §1
Yellow fever virus = experiment: Antiviral activity against YFV infected in BHK21 cells assessed as protection against virus-induced cytopathogenicity after 4 days by MTT assay; assay type: functional, organism-based; details: BHK-21, 96 h; method in brief: as §2
[5] = Cytotoxicity against mock-infected african green monkey Vero76 cells assessed as reduction in cell viability after 96 hrs by MTT assay; assay type: cell-based, Vero; details: chlorocebus sabaeus
Coxsackievirus B2 = experiment: Antiviral activity against CVB2 infected in Vero76 cells assessed as reduction in virus plaque formation after 4 days by MTT assay; assay type: functional, organism-based; details: Enterovirus B, Vero 76, 96 h
[6] = test system: Respiratory syncytial virus; experiment: Antiviral activity against RSV infected in Vero76 cells assessed as reduction in virus plaque formation after 4 days by MTT assay; assay type: functional, organism-based; details: human respiratory syncytial virus, Vero 76, 96 h
Poliovirus 1 = experiment: Antiviral activity against Sb1 virus infected in Vero76 cells assessed as reduction in virus plaque formation after 4 days by MTT assay; assay type: functional, organism-based; details: Enterovirus C, Sabin, Vero 76, 96 h
[7] = test system: Human immunodeficiency virus 1; experiment: Antiviral activity against HIV1 infected in MT4 cells assessed as virus-induced cytopathogenicity after 4 days; assay type: functional, organism-based
Vaccinia virus = experiment: Antiviral activity against VV infected in Vero76 cells assessed as reduction in virus plaque formation after 4 days by MTT assay; assay type: functional, organism-based; details: Orthopoxvirus vaccinia; Vero 76
[8] = test system: Vesicular stomatitis virus; experiment: Antiviral activity against VSV infected in Vero76 cells assessed as reduction in virus plaque formation after 4 days by MTT assay; assay type: functional, organism-based; details: Vero 76

| SMILES | CC50 at 96 h [1] [µM] | CC50 at 96 h [2] [µM] | EC50 [3] [µM] | CC50 at 96 h [4] [µM] | EC50 (Yellow fever virus) [µM] | CC50 at 96 h [5] [µM] | EC50 (Coxsackievirus B2) [µM] | EC50 [6] [µM] | EC50 (Poliovirus 1) [µM] | Activity [7] | Activity (Vaccinia virus) | Activity [8] |
| --- | --- | --- | --- | --- | --- | --- | --- | --- | --- | --- | --- | --- |
| Clc1ccc(N2CCN(/C=C/N=N/c3ccccc3)CC2)cc1 | 21 | 7.5 | > 7.5 | 29 | 7.5 | 45 | 7 | 7 | > 45 | inactive | inactive | inactive |
| FC(F)(F)c1cc(/N=N/C2=CN(Cc3ccccc3)CCC2)ccc1Cl | 43 | 28 | ≥ 28 | 32 | 22 | 48 | 4 | > 48 | > 48 | inactive | inactive | inactive |
| c1ccc2c(/N=N\C3=C4CCCN4CCC3)cccc2c1 | 18 | 91 | 3.5 | 51 | > 51 | 90 | 44 | > 90 | > 90 | inactive | inactive | inactive |
| CCOC(=O)c1ccc(/N=N/C=C/N2CCCC2)cc1 | 26 | 100 | > 100 | > 100 | > 100 | > 100 | 50 | > 100 | > 100 | inactive | inactive | inactive |
| Cc1ccc(/N=N/C=C2\CCCN2C)cc1 | > 100 | > 100 | 20 | > 100 | > 100 | > 100 | 60 | > 100 | > 100 | inactive | inactive | inactive |
| Clc1ccc2c(/N=N/C3=C4CCCCN4CCC3)ccnc2c1 | 15 | 40 | 5 | 48 | > 48 | 85 | 51 | > 85 | > 85 | inactive | inactive | inactive |
| CCOC(=O)N1CCN(/C=C/N=N/c2ccccc2)CC1 | 17 | 13 | > 13 | > 100 | > 100 | 30 | 12 | 4 | > 30 | inactive | inactive | inactive |
| O=[N+]([O-])c1cccc(/N=N\C2=C3CCCCN3CCC2)c1 | 37 | > 100 | 100 | 87 | > 87 | 90 | 71 | > 90 | 20 | inactive | inactive | inactive |
| C(=C\N1CCOCC1)/N=N/c1ccccc1 | 7 | 28 | > 28 | > 100 | > 100 | 30 | 7 | 15 | > 30 | inactive | inactive | inactive |
| CN1C=C(/N=N/c2ccc([N+](=O)[O-])cc2)CCC1 | > 100 | 62 | 11 | > 100 | > 100 | > 100 | > 100 | > 100 | > 100 | inactive | inactive | inactive |
| CN1C=C(/N=N/c2ccccc2Cl)CCC1 | > 100 | > 100 | 100 | > 100 | > 100 | > 100 | > 100 | > 100 | 8 | inactive | inactive | inactive |
| C(=C\N1CCN(c2ncccn2)CC1)/N=N/c1ccccc1 | 17 | 10 | > 10 | 100 | > 100 | 55 | 0.9 | 5 | > 55 | inactive | inactive | inactive |
| CN1C=C(/N=N/c2cccc(C(F)(F)F)c2)CCC1 | > 100 | > 100 | 90 | > 100 | > 100 | > 100 | > 100 | > 100 | > 100 | inactive | inactive | inactive |
| COc1ccc(N2CCN(/C=C/N=N/c3ccccc3)CC2)cc1 | 29 | 19 | > 19 | 46 | > 46 | 38 | 5 | 6 | > 38 | inactive | inactive | inactive |
| CN1C=C(/N=N/c2cccc([N+](=O)[O-])c2)CCC1 | > 100 | > 100 | 0.8 | 95 | > 95 | > 100 | > 100 | > 100 | > 100 | inactive | inactive | inactive |
| Clc1cccc(N2CCN(/C=C/N=N/c3ccccc3)CC2)c1 | 19 | 7 | > 7 | 47 | 10 | 11 | > 11 | 5 | > 11 | inactive | inactive | inactive |
| CN1CCC/C1=C\N=N\c1ccc(F)cc1 | 100 | 59 | 18 | 80 | 36 | 75 | > 75 | 12 | > 75 | inactive | inactive | inactive |
| C(/N=N/c1ccccc1)=C1/CCCN1Cc1ccccc1 | 22 | 74 | > 74 | 31 | > 31 | 87 | 16 | 30 | > 87 | inactive | inactive | inactive |
| CN1CCC/C1=C\N=N\c1ccc(Br)c(C(F)(F)F)c1 | 24 | > 100 | 46 | > 100 | > 100 | ≥ 100 | 100 | > 100 | 60 | inactive | inactive | inactive |
